Test results: the EternaBench riboswitch data

Tested on: MS2 coat protein
Assay: apparent Kd, MS2 coat protein; higher = weaker binding; RNA-MaP array; FMN 200 µM where present
Summary of the method: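 Green signal was scaled to red-channel RNA signal and control-cluster median Fmax, and the apparent Kd was taken as the median of filtered per-cluster binding-curve fits. The binding series used SNAP-549-labelled MS2 coat protein from 0.7 or 1.5 nM, doubling to 3 µM, on designs transcribed by stalled E. coli RNA polymerase on Illumina sequencing-chip clusters. Each series ran without and then with constant ligand in 100 mM Tris-HCl pH 7.5, 80 mM KCl, 4 mM MgCl2, BSA, DTT, yeast tRNA and Tween-20.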

[1] = designed as: OFF switch for flavin mononucleotide, no ligand
[2] = ligand present: flavin mononucleotide, designed as: OFF switch for flavin mononucleotide
[3] = designed as: ON switch for flavin mononucleotide, no ligand
[4] = ligand present: flavin mononucleotide, designed as: ON switch for flavin mononucleotide

Row | Sequence | apparent Kd [1] [nM] | apparent Kd [2] [nM] | apparent Kd [3] [nM] | apparent Kd [4] [nM]
1 | CAGCCCUGAGGAUAUCCAUCCUUGUACAUGAGGAUCACCCAUGUUUUCCUCUGGGCUUUCGGAGAAGGCAGGUAUC | 74.4 | 68.5 | – | –
2 | AAAAAGUGAGGAUAUGCUGCUCGUCACUUGCGUGAUGAGUAGCAGAAGGCACAUGAGGAUCACCCAUGUAAAAA | 36.2 | 42.8 | – | –
3 | AAAAAGCGAGGAUAUACAUAGCUAAGACAAAUAAGCAAAAAACAUGAGGAUCACCCAUGUAGAAGGCGCAAAAA | 19.2 | 15.4 | – | –
4 | AAUUACAGAUAAGGAUAUUGACAUGAGGAUCACCCAUGUAUUUGGGAAUGUUUACUGAAUUCUUACGAGAAGGUAUACGUACUU | 123 | 87 | – | –
5 | GGAUGACAAAGUCAUCCUAUUCGAACAUGAGGAUCACCCAUGUAGGAUAUGCUUCUCAAAGAGAAGCAGAAGGACAUGUGCUUU | 36.8 | 160 | – | –
6 | AAUUACAGAUGAGGAUAUUGACAUGAGGAUCACCCAUGUAUUUGGGAAUGUUUACUGAAUUCUUACGAGAAGGUAUACGUACUU | 122 | 94.3 | – | –
7 | CCUUUAUAGAUCCAUUUUAACAACAUGAGGAUCACCCAUGUGCAGGAUAUCGAUUGUUUUACUUUCGAGAAGGGCAAAUUCAGC | 19.3 | 48.7 | – | –
8 | UUUUAUUAGUAAGGAUAUACUAGCGAUGAGCUUGUAGAAGGUACAGUCUUAUGUAUAACAUGUUAACAUGAGGAUCACCCAUGU | – | – | 38.6 | 22.4
9 | AUAUAUACAAAGUUACAUGAGGAUCACCCAUGUUUAUUGGGAAGAAGGGUAACAUUAUUAGAUGUAUAGGAUAUUUCACAAUUG | – | – | 599 | 327
10 | CGAUAGGACAGAGGAUAUACACAUGAGGAUCACCCAUGUGAUUACAACGCGAAAGCUCCAAACAUGUAGAAGGCUGUCCUAUCG | 18.1 | 21.1 | – | –
11 | AAGAAAGAAACGCAGGAUAUGCAAAACAAAACAUGAGGAUCACCCAUGUCUUACUUACAAACAAAGCAGAAGGGCGAAAGAAAGAA | – | – | 20.1 | 13.2
12 | GUCGACCUAUUCGUCAGACUCUCACAGGAUAUACGAUACACAUGAGGAUCACCCAUGUAGAUAACGUAGAAGGGUGAUUCCGGU | – | – | 66.7 | 27.7
13 | AAGGAUCGAGGAUAUACAUAGAUACAGAUACAUGUAGACGUACAUGAGGAUCACCCAUGUAGAAGGCGAUUAUA | 72.6 | 220 | – | –
14 | CAUGUGUAAGGAUAUGACAAUGGUAUCGAAAGAUACCAUUGUCAGAAGGUACAUGAGGAUCACCCAUGUGGAUC | 198 | 91 | – | –
15 | UUUAUGUAGGAGAAGGAGGACUUCAUGAGGAUCACCCAUGUGUUAGGACUUAGGAUAUUUGACGACAUGAGGAUCACCCAUGUG | – | – | 64.3 | 56.5
16 | UCUGCAUAGUCAGGAUAUGCAAAGUAAGCUAUGGAAACAUAGCUUACAACAUGAGGAUCACCCAUGUAGAAGGGACUGUGCAGA | 14.1 | 13 | – | –
17 | ACAUGUUUUACAGGAUAUGUUAUACAAUAAACAAUCAGUUAUUAUGAUUUUACAGAAGGGUAUACAUGAGGAUCACCCAUGUUA | 23 | 19.1 | – | –
18 | GAUGUAUUCGUAGGAUAUCCGUCGCCACCGUGUGGAGAAGGACGAACAUGAGGAUCACCCAUGUAUCAUGGUGUAGACACUUUC | 142 | 190 | – | –
19 | ACAUGAGGAUCACCCAUGUAUUACAUGGUUAUGUUUAUUAACAGAAGGCGAAAUUACCACUUGAUCGAGGAUAUGUAUUCAAUU | 73 | 59.7 | – | –
20 | GAGCGAAAGCUCAAUGUCGAUAGCAGAAGGACAUGAAUAACAUGAAUAACAUGAGGAUCACCCAUGUAGGAUAUGCUAUCGACU | 11.1 | 108 | – | –
21 | AAUUCACAUGAGGAUCACCCAUGUCAGGAUAUGGUUUCACGGGUUUCGGUGCGUGAGGCCAGAAGGGACAGCUA | 61 | 73.7 | – | –
22 | CAGCGAUAGCUAAAGUAUCUAUCAGAGGAUAUUCAUGAAACAUGAGGAUCACCCAUGUGAAACUGGGAGAAGGCUGAUAGAUAG | – | – | – | 5.92
23 | GCUGUAUAUGAGAAGGCGAUCAUGAAACAUGAUCGAGGAUAUCAUGUUUACAUGAGGAUCACCCAUGUAUGGGUAUAAUGCAGC | – | – | 417 | 24.1
24 | AUAGCAUACCGAGGAUAUUCAUAUAAUAAAUAAACAUGAGGAUCACCCAUGUGGCGAAAGCCUAGGGAGAAGGCGGAAUGCUAA | – | – | 218 | 23.3
25 | GGGUACAUCGGAGGAUAUCAUGUAAAUACAUGAGGAUCACCCAUGUCGAUGCAGACAUCGGAGAUUGAGAAGGCCGAUGUACCG | – | – | 974 | 78.4
26 | AUUAUACAUGAGGAUCACCCAUGUUUUGGUGGGUCAGGAUAUAAAUUGAAUGAGUUUUAGUUAGAAGGGACAUUUA | – | – | 56.5 | 42.9
27 | CUGCCCAGUGUGAGGAUAUACAAAGGAAUUCCUUGGUAGAAGGCACAUGAGGAUCACCCAUGUGACUCGCGGUA | 20.6 | 52.7 | – | –
28 | CUAAAUCAUGUAGGAUAUGCAUGGCGAAGCUACGCAGAAGGACAUGAGGAUCACCCAUGUCUGUCCGUCUGCGUACAGACGGAC | 20.4 | 115 | – | –

Row | Sequence | apparent Kd [1] [nM] | apparent Kd [2] [nM] | apparent Kd [3] [nM] | apparent Kd [4] [nM]
29 | AGAUUGAAUGAGGAUAUCGAAGCGGGUACGAAGCGAGAAGGCAUGACAUGAGGAUCACCCAUGUAGUGUGGGUU | 465 | 435 | – | –
30 | GCCAGAGCAGGAUAUCUAAUAUGUCACAUGAGGAUCACCCAUGUCCAGCGAAAGCUGGAGGGAGAAGGGCUCUGGC | 65.6 | 24.4 | – | –
31 | GUCAGCUCGUGAGGAUAUACAACACUGCUUGGGCAGUGUAUUAAGAUCACAUGAGGAUCACCCAUGUAGAAGGCACGAGCUGAU | 13.9 | 216 | – | –
32 | GAUUUCUCAUGAGGAUAUGCUCGCAUUUCAAGAGCAGAAGGUAUGUCAUUAGACAUGAGGAUCACCCAUGUAGUUAAGAUUGAA | – | – | 72 | 44.7
33 | UUGUUACGAUUAGGAUAUUAUUGAUUGGACAGUAUGAUUUACAUGAGGAUCACCCAUGUUACUUUUAAGAAGGAAUCGUAUUAU | 20.9 | 17.2 | – | –
34 | GGCUACAUCGGAGGAUAUCAUGUAAAUACAUGAGGAUCACCCAUGUCGAUGGAGACAUCGGAGAUUGAGAAGGCCGAUGUACCG | – | – | 182 | 8.49
35 | GCCUUACCGGUCAGGAUAUACACUCGUCACUCCUUGUAGAAGGGACAUGAGGAUCACCCAUGUACAUUACAUUC | 38.6 | 38 | – | –
36 | ACAUGAUUCAAGAAGGAUGUAUUUGAUUUGAUCAUAGGAUAUUGUUAUUUUGUUUACUCUAAUAACAUGAGGAUCACCCAUGUA | – | – | 14.4 | 10.4
37 | ACAUGAGGAUCACCCAUGUUGACAUAGGAUAUACAACAAUAGUUACAAUCAUGUACUAUUUGAUAGUAGAAGGAUGGAACAUGA | 15.2 | 25.8 | – | –
38 | ACAUAAAUUCGAGGAUAUCGGUGAUAUAAUUUACGAGAAGGCGAUAAUAGUUAUAAACUUAUAGACAUGAGGAUCACCCAUGUA | – | – | 30.2 | 28.3
39 | CUUCUGUAAGGAUAUGUAAAUUGCUGGCCACACCAGCACCGGCAGAAGGUACAUGAGGAUCACCCAUGUGGGUU | 219 | 137 | – | –
40 | ACAUGGAAGUAGAAGGGUAAUACUUUAGAAUGUACCAUUAGAUGAUGUUAUACAGGAUAUGCUAACAUGAGGAUCACCCAUGUG | 25.6 | 19.8 | – | –
41 | AAAAAACAUGAGGAUCACCCAUGUCUUCGGACAUGAGGAUAUGUACAGACUUCGGUCUGUACAGAAGGCAUGUCUU | – | – | 97.2 | 22.8
42 | UUUGCAUUCCGAGGAUAUUCAUAUAAUAAAUACACAUGAGGAUCACCCAUGUGGCGAUAGCCUAGGGAGAAGGCGGUUUGCUUU | – | – | 22.3 | 24
43 | UUUGAAUAGGUAGGAUAUACAUACAUUCCUACAUUACUAACAUGAGGAUCACCCAUGUAUACAUUGUAGAAGGACCAGAUUGAU | 26.1 | 23.9 | – | –
44 | AUGGACGAAGGAUAUGCAUGGAGACCGGGCAGUUCAGCGCUACAUGAGGAUCACCCAUGUAGAAGGUCGCUCCC | 16 | 24.6 | – | –
45 | AUCAGCUCGUCAGGAUAUACGUCACUGCGUCAGCAGUCUGGUAAGAUCACAUGAGGAUCACCCAUGUAGAAGGGACGAGCUGAU | 19.1 | 288 | – | –
46 | UGAUGUCGCGAGGAUAUCCAAGAGGACUUUCUGGGAGAAGGUGCGACAUGAGGAUCACCCAUGUCAUAAGGAGU | 109 | 287 | – | –
47 | GUGAUCUGAGUGAGGAUAUCCUUUAAGUAAUUGCAGGAGAAGGCACAUGAGGAUCACCCAUGUACAUCUUCGCG | 36.1 | 119 | – | –
48 | GGGUACAUCGGAGGAUAUCAUGUAAAUACAUGAGGAUCACCCAUGUGGAUGGAGACAUCGGAGAUUGAGAAGGCCGAUGUACCG | – | – | 10.9 | 5.56
49 | AAAUCACAUGAGGAUCACCCAUGUGAGGAUAUGAUACUAUGUACUUCGGUACAUAGUAUCAGAAGGCAUGUGGA | 32 | 36.8 | – | –
50 | AAGCCUAAUGAGAAGGUGUGUAUAAAUUAUAUACAAGGAUAUCGGUCAAGCAUGAAAACAUGAGGAUCACCCAUGUUAAGGCUU | – | – | 5.82 | 5.51
51 | GGUUCCAUCGCAGGAUAUGCUAUCCUUUGGGUAGCAGAAGGGUGAUAACAUGAGGAUCACCCAUGUGGAACCGGGCGUGAGCCC | – | – | 177 | 1050
52 | CGUCUAUGCCAGAAGGCAUGAAACAUGAGGAUCACCCAUGUCAAAGACAUGAGGAUAUGGCAUAGACGAAAAGUGCGAAAGCAC | – | – | 4.32 | 3.27
53 | GAUUACAAGUAAGGAUAUGUAUAUGAAACAUAUACAGAAGGUACAUGAGGAUCACCCAUGUUCUUGCAAAGCGAAUAUGUAAUC | 17.3 | 21 | – | –
54 | AGGGUGGGAGGAUAUCCAAUAUAUGACAUGAGGAUCACCCAUGUUUCCACUCGUACCUCCGGAGAAGGCCCUUCCA | 19.9 | 19.7 | – | –
55 | AACAAUGGUUAACAUGAGGAUCACCCAUGUUGGAAGCCUUCACAGGAUAUGUAGCGGGCAUACGCACAGAAGGGUGAUCGCGGU | – | – | 37.5 | 32.6
